1 compound from ChEMBL document CHEMBL1153124, “5-Lipoxygenase-activating protein inhibitors. Part 2: 3-{5-((S)-1-Acetyl-2,3-dihydro-1H-indol-2-ylmethoxy)-3-tert-butylsulfanyl-1-[4-(5-methoxy-pyrimidin-2-yl)-benzyl]-1H-indol-2-yl}-2,2-dimethyl-propionic acid (AM679)--a potent FLAP inhibitor” (Bioorg Med Chem Lett, 2010) can be followed below.

Data set [1] concerns Rattus norvegicus. Put plainly: Reduction of CysLT production in lung lavage fluid of po dosed calcium ionophore A23187 treated rat bronchoalveolar lavage model administered 4 hrs prior to calcium ionophore A23187 challenge. Type of data set: functional. In short, it runs like this:
(§1)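 Rat BAL model. Oral dose-response study with dosing 4 h before ionophore challenge; ED50 for LTB4 and CysLT in lavage fluid.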

In data set [2] the test system is Rattus norvegicus. Put plainly: Reduction of LTB4 production in lung lavage fluid of calcium ionophore A23187 treated rat bronchoalveolar lavage model at 10 mg/kg, po administered 4 hrs prior to calcium ionophore A23187 challenge. Type of data set: functional. Also on record: scale not given: the % may be the effect or the level left. In short, it runs like this: (§2)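 Rat bronchoalveolar lavage model. Oral dose of 10 mg/kg as the sodium carboxylate salt, given 4 h before ionophore challenge. LTB4 and CysLT measured in lung lavage fluid; average plasma levels taken 3 h post dose.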

The nature of data set [3]: Inhibition of LTB4 production in calcium ionophore A23187 treated human leukocytes. It is filed as functional, cell-based. To be noted: Leukocyte. In short, it runs like this:
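Human leukocytes challenged with calcium ionophore; LTB4 produced by the cells was measured. IC50 is the average of n ≥ 3.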

A short description of data set [4]: Half life in rat at 10 mg/kg, po. More on the design: dose 10 mg/kg, route oral. Type of data set: ADME, organism-based. To be noted: in vivo. In short, it runs like this:
(§3)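 Rat, oral dosing at 10 mg/kg given as the sodium carboxylate salt. Read-outs: F, clearance, Cmax, AUC and half-life.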

A short description of data set [5]: Solubility in 0.9% saline. It is filed as physicochemical.
Data set [6] can be described thus: Plasma concentration in calcium ionophore A23187 treated rat bronchoalveolar lavage model at 10 mg/kg, po administered 4 hrs prior to calcium ionophore A23187 challenge measured 3 hrs after post dose. More on the design: dose 10 mg/kg, route oral. It is filed as ADME, organism-based. In short, it runs like this: as §2
Data set [7] deals with Rattus norvegicus. Description: Reduction of CysLT production in lung lavage fluid of calcium ionophore A23187 treated rat bronchoalveolar lavage model at 10 mg/kg, po administered 4 hrs prior to calcium ionophore A23187 challenge. More on the design: scale not given: the % may be the effect or the level left. It is filed as functional. In short, it runs like this: as §2

For data set [8], the target named is T1, Arachidonate 5-lipoxygenase-activating protein (Homo sapiens, UniProt P20292).
T1 sequence (P20292 whole entry): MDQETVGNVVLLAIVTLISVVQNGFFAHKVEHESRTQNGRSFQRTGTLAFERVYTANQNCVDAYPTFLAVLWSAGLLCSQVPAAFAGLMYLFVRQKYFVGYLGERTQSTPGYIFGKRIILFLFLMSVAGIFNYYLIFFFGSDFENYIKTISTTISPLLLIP
Description: Binding affinity to FLAP in human PMN derived membrane. It is filed as cell membranes. In short, it runs like this:
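FLAP binding measured in membranes derived from human polymorphonuclear leukocytes (PMN). IC50 values are the average of n ≥ 3.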

Data set [9] relates to Rattus norvegicus. Description: Reduction of CysLT production in lung lavage fluid of calcium ionophore A23187 treated rat bronchoalveolar lavage model at 3 mg/kg, po administered 16 hrs prior to calcium ionophore A23187 challenge. It is filed as functional. Also on record: scale not given: the % may be the effect or the level left. In short, it runs like this:
(§4)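 Rat BAL model. 3 mg/kg given orally 16 h before ionophore challenge. LTB4 and CysLT inhibition measured in lavage fluid; average plasma levels measured at that time point.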

Data set [10] relates to Rattus norvegicus. Put plainly: Reduction of LTB4 production in lung lavage fluid of calcium ionophore A23187 treated rat bronchoalveolar lavage model at 3 mg/kg, po administered 16 hrs prior to calcium ionophore A23187 challenge. More on the design: scale not given: the % may be the effect or the level left. Type of data set: functional. In short, it runs like this: as §4

Data set [11] can be described thus: Cmax in rat at 10 mg/kg, po. Also on record: dose 10 mg/kg, route oral. The settings on record: in vivo. Type of data set: ADME, organism-based. In short, it runs like this: as §3
The test system of data set [12] is Blood. Put plainly: Reduction of LTB4 production in rat blood after 4 hrs. Type of data set: functional, tissue-based. In short, it runs like this: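 Rat blood incubated with compound for 4 h, then ionophore challenge; inhibition of LTB4 production measured; IC50.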
A further data set concerns the target Cytochrome P450 2D6 (Homo sapiens, UniProt P10635). Put plainly: Inhibition of CYP2D6. It is filed as ADME.
Data set [13] in a line: Plasma concentration in calcium ionophore A23187 treated rat bronchoalveolar lavage model at 3 mg/kg, po administered 16 hrs prior to calcium ionophore A23187 challenge. Type of data set: ADME, organism-based. More on the design: dose 3 mg/kg, route oral. In short, it runs like this: as §4
Data set [14] is described as follows: Clearance in rat at 10 mg/kg, po. Type of data set: ADME, organism-based. Also on record: dose 10 mg/kg, route oral. To be noted: in vivo. In short, it runs like this: as §3
Another data set addresses Cytochrome P450 3A4 (Homo sapiens, UniProt P08684). Description: Induction of CYP3A4 activity. Type of data set: ADME. In short, it runs like this:
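CYP3A4 induction assay measuring a compound's ability to raise CYP enzyme activity.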

In a further data set the target is Cytochrome P450 2C9 (Homo sapiens, UniProt P11712). Description: Inhibition of CYP2C9. It is filed as ADME.
Data set [15] is described as follows: Solubility in water. It is filed as physicochemical.
The subject of data set [16] is Blood. Description: Inhibition of LTB4 production in calcium ionophore treated A23187 human whole blood after 5 hrs. It is filed as functional, tissue-based. In short, it runs like this:
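Human whole blood incubated with compound for an extended 5 h before ionophore challenge; LTB4 production measured. IC50 from n = 6, each n the average of two donors.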

The test system of data set [17] is Blood. Description: Reduction of LTB4 production in rat blood after 3 hrs. Type of data set: functional, tissue-based.
Data set [18] relates to Blood. Description: Inhibition of LTB4 production in calcium ionophore treated A23187 human whole blood after 15 mins. Type of data set: functional, tissue-based. The settings on record: 0.25 h.
For data set [19], the system named is Rattus norvegicus. Description: Reduction of LTB4 production in lung lavage fluid of po dosed calcium ionophore A23187 treated rat bronchoalveolar lavage model administered 4 hrs prior to calcium ionophore A23187 challenge. It is filed as functional. In short, it runs like this:
as §1

The nature of data set [20]: Bioavailability in rat at 10 mg/kg. Type of data set: ADME, organism-based. To be noted: in vivo. In short, it runs like this: as §3

Values after ≈ are worked out from the molar mass of the structure shown. Where only a bound is given, the exact number is not on record here.

Chain of Cytochrome P450 2D6 (P10635 whole entry): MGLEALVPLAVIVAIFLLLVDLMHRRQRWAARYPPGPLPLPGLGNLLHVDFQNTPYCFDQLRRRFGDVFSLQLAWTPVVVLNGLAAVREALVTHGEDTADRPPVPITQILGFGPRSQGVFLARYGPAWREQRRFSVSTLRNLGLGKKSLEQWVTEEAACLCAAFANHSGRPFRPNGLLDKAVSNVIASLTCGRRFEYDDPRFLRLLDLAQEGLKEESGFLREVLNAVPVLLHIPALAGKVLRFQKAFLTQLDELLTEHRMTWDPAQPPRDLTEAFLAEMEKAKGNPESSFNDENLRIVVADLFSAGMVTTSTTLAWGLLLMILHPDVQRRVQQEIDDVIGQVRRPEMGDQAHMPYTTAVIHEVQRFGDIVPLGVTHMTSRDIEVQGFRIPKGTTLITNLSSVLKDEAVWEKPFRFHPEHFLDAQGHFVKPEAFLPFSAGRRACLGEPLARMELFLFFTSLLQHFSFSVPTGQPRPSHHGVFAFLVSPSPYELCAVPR
Chain of Cytochrome P450 3A4 (P08684 whole entry): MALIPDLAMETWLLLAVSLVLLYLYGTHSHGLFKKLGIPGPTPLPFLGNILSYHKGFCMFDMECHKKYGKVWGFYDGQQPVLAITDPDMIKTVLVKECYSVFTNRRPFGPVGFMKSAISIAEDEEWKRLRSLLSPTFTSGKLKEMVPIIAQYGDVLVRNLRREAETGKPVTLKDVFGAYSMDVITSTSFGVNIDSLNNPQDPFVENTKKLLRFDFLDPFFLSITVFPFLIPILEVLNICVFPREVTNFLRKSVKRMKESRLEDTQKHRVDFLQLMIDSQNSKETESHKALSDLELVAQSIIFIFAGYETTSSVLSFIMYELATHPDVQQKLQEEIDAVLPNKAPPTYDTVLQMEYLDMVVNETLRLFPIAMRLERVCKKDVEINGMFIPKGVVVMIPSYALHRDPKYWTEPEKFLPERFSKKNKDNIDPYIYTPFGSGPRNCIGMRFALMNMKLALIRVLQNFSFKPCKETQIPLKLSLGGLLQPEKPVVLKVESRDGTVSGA
Chain of Cytochrome P450 2C9 (P11712 whole entry): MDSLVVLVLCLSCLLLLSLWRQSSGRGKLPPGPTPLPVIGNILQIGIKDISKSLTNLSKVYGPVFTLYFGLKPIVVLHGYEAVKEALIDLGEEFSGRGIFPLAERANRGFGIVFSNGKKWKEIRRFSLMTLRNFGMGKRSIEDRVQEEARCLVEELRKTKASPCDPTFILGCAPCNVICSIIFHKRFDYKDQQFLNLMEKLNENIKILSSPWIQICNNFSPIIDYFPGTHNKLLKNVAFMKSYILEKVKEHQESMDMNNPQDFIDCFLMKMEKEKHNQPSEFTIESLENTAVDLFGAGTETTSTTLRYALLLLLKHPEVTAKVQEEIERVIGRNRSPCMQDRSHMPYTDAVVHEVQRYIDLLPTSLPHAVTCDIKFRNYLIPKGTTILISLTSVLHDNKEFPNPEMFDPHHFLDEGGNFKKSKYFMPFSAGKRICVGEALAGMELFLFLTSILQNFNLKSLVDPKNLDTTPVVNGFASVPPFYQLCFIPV

For `COc1cnc(-c2ccc(Cn3c(CC(C)(C)C(=O)O)c(SC(C)(C)C)c4cc(OC[C@@H]5Cc6ccccc6N5C(C)=O)ccc43)cc2)nc1`, the ED50 in the data set with Rattus norvegicus [1] was 1.4 mg/kg; with Rattus norvegicus [19], 0.8 mg/kg. Also, the Activity in the data set with Rattus norvegicus [2] is recorded as 98%; with Rattus norvegicus [7] it was 87%; with Rattus norvegicus [9], 45%; in the data set with Rattus norvegicus [10], 77%; at Cytochrome P450 3A4, “Not Active”. For the same compound, the IC50 in data set [3] was found to be 0.6 nM; in [8], 2.2 nM; with Blood [12], 9 nM; on Cytochrome P450 2C9 it was 3.7 µM; in the data set with Blood [16] it was 53 nM; in the data set on Blood [17] it was 125 nM. For the same compound, the IC50 with Blood [18] worked out at 154 nM. In data set [4], this compound gave a half-life of 408 min. The solubility was 30 µg/mL (≈ 0.0433 mM) in data set [5] and 10000 µg/mL (≈ 14.4 mM) in data set [15]. For the same compound, in data set [6], the concentration at 3 h amounted to 605 nM. Moreover, in data set [11], the Cmax was determined as 1600 nM. The same compound returned an INH on Cytochrome P450 2D6 of more than 30 µM. Also, the concentration at 16 h in data set [13] was 4 nM. The compound further yielded a CL/F in [14] of 11 mL/min/kg. The compound further gave a bioavailability in data set [20] of 29%.

What is called ED50 is the dose that gives a 50% effect, or the effect in half of the subjects. The IC50 is the concentration that gives 50% inhibition. Usually half-life stands for the time in which the quantity being followed falls by half. As usually defined, the solubility is how much of the substance goes into solution per volume. Broadly, the Cmax is the highest concentration seen after dosing. A word on the CL/F: it is the apparent clearance, not corrected for the fraction that reaches the circulation. Broadly, the bioavailability is dose-corrected exposure relative to a reference, in per cent.
